Measurements reported in EPA's CvTdb concentration-time database.

Legend:
human [1] = experiment: concentration in blood after dosing; negative times count back from the end of exposure; settings: dosed: ethanol, inhalation, duration: 4 hr
Outline: (§1)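 A PubMed search, classifier screening and manual review identified published in vivo toxicokinetic studies, which together with two structured collections supplied concentration-versus-time and amount-versus-time points. Points were mostly digitised from plot screenshots with WebPlotDigitizer, otherwise copied from tables. Dose, route, subject details and medium were hand-curated from each paper, and sampling and analytical methods are those of the sources, often unreported.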

rat [2] = experiment: concentration in blood after dosing; negative times count back from the end of exposure; settings: inhalation
rat [3] = experiment: concentration in feces after dosing; settings: dosed: benzo[a]pyrene, 200 mg/kg, iv, male, LIO
rat [4] = experiment: concentration in urine after dosing; settings: dosed: benzo[a]pyrene, 200 mg/kg, iv, male, LIO
human [5] = experiment: concentration in expired air after dosing; negative times count back from the end of exposure; settings: dosed: dichloromethane, inhalation, duration: 6 hr, male
Outline: as §1

CCO [ethanol]
concentration in blood [mg/L], human [1]
Settings	female	male
0.4897 h, 125 ppm	0.06	0.0623
0.4897 h, 250 ppm	–	0.101
0.4897 h, 450 ppm	0.158	0.201
0.4966 h, 750 ppm	0.299	0.227
0.4966 h, 1000 ppm	0.571	0.267
0.9954 h, 250 ppm	0.0742	0.0671
1.002 h, 125 ppm	0.0429	0.0408
1.002 h, 450 ppm	0.101	0.112
1.002 h, 750 ppm	0.153	0.094
1.002 h, 1000 ppm	0.248	0.142

concentration in blood [mg/L], human [1], during exposure
Settings	-33 s	-8 s	-4 h	-3.002 h	-2.995 h	-1.007 h	-1 h
125 ppm, female	–	0.179	0.0356	0.165	–	–	0.158
125 ppm, male	–	0.196	0.0369	0.165	–	–	0.196
250 ppm, female	0.451	–	0.0789	0.374	–	0.445	–
250 ppm, male	–	–	0.0429	0.468	–	0.457	–
450 ppm, female	1	–	0.0524	0.851	–	–	1
450 ppm, male	1.09	–	–	0.851	–	–	0.905
750 ppm, female	–	1.62	0.0655	–	1.43	–	1.86
750 ppm, male	–	2.06	–	–	1.77	–	1.51
1000 ppm, female	2.64	–	0.133	–	2.3	–	2.51
1000 ppm, male	2.92	–	–	–	2.81	–	2.36

CCCCCCCCC [nonane]
rat [2], dosed: nonane, duration: 4 hr
Settings	concentration in blood [µg/g]
-83 s, 100 ppm, Fischer-344, during exposure	0.892
-71 s, 500 ppm, Fischer-344, during exposure	4.34
-56 s, 1000 ppm, Fischer-344, during exposure	16.8
-3.501 h, 500 ppm, Fischer-344, during exposure	2.02
-3.496 h, 1000 ppm, Fischer-344, during exposure	7.04
-3.494 h, 100 ppm, Fischer-344, during exposure	0.434
-3.003 h, 100 ppm, Fischer-344, during exposure	0.523
-2.994 h, 1000 ppm, Fischer-344, during exposure	6.96
-2.988 h, 500 ppm, Fischer-344, during exposure	2.21
-2.014 h, 1000 ppm, Fischer-344, during exposure	15.4
-2.009 h, 100 ppm, Fischer-344, during exposure	0.518
-2.007 h, 500 ppm, Fischer-344, during exposure	3.72
-1.02 h, 1000 ppm, Fischer-344, during exposure	17.2
-1.016 h, 100 ppm, Fischer-344, during exposure	0.672
-1.013 h, 500 ppm, Fischer-344, during exposure	3.57
0.1362 h, 1000 ppm, Fischer-344	11
0.1413 h, 100 ppm, Fischer-344	0.367
0.1425 h, 500 ppm, Fischer-344	2.81
0.2276 h, 100 ppm, Fischer-344	0.309
0.2331 h, 1000 ppm, Fischer-344	9.37
0.2405 h, 500 ppm, Fischer-344	1.93
0.4818 h, 1000 ppm, Fischer-344	5.11
0.4859 h, 100 ppm, Fischer-344	0.209
0.4867 h, 500 ppm, Fischer-344	1.77
0.9803 h, 500 ppm, Fischer-344	1.17
0.9804 h, 100 ppm, Fischer-344	0.115
0.9849 h, 1000 ppm, Fischer-344	4.34
1.969 h, 100 ppm, Fischer-344	0.0382
1.99 h, 500 ppm, Fischer-344	0.41
1.992 h, 1000 ppm, Fischer-344	2.37
2.984 h, 500 ppm, Fischer-344	0.368
2.985 h, 100 ppm, Fischer-344	0.0308
2.999 h, 1000 ppm, Fischer-344	1.47
3.992 h, 100 ppm, Fischer-344	0.0196
3.997 h, 1000 ppm, Fischer-344	0.691
4.002 h, 500 ppm, Fischer-344	0.255
198 s, 100 ppm, Fischer-344	0.432
217 s, 1000 ppm, Fischer-344	13.7
239 s, 500 ppm, Fischer-344	3.73

Oc1ccc2ccc3c4ccccc4cc4ccc1c2c43 [3-OH-BP]
Settings	concentration in feces, rat [3] [µg/kg]	concentration in urine, rat [4] [µg/kg]
24 h	6.9	3.9
48 h	9.9	5.4
72 h	8.9	6.2
96 h	9.6	5
120 h	7.7	4.2
144 h	9.1	2.6
168 h	8.4	2.6
192 h	4	2.5
216 h	3.3	2.8
240 h	3.2	2.7
264 h	3.1	2.5
288 h	2.5	2.6
312 h	2.5	2.5
336 h	2.3	2.2
360 h	2.3	2.5

CCCCCC [n-hexane]
rat [2], dosed: n-hexane, 3000 ppm, duration: 6 hr
Settings	concentration in blood [mg/L]
0.4718 h	2.22
0.9831 h	1.92
1.99 h	1.37
4.003 h	0.0656
5.974 h	0.0422
7.994 h	0.0593
29 s	8.42

rat [2], dosed: n-hexane, 3000 ppm, duration: 6 hr, during exposure
Settings	concentration in blood [mg/L]
-6 h	0.0203
-5.509 h	7.9
-5.025 h	8.53
-4.008 h	9.82
-3.002 h	9.01
-2.005 h	9.72

[C-]#[O+] [carbon monoxide]
concentration in expired air [ppm], human [5]
Settings	100 ppm	350 ppm
0.083 h	17.1	34.6
0.25 h	16.2	32.5
0.5 h	15.8	32.6
1 h	15.7	33.3
1.5 h	14.9	32.3
2 h	14.6	30.9
3 h	11.8	26.8
4 h	10.8	25.1
6 h	10	21.2
8 h	9.1	16.9
16 h	6.8	11.8
24 h	4.3	5.6

concentration in expired air [ppm], human [5], during exposure
Settings	-36 s	-6 h	-5.75 h	-5.5 h	-5 h	-4.5 h	-4 h	-3 h	-2 h	-1 h
100 ppm	16.8	3.8	5.3	5.8	7	8.1	9	10.7	13.1	15.3
350 ppm	36.1	4.2	6.5	7.6	10.5	13.3	16.1	20.9	25.9	31.1
